In ChEMBL document CHEMBL3593208 (Bioorg Med Chem, 2015):

Columns and labels:
[1] = Cytotoxicity against human NMC-797 cells assessed as cell viability after 48 hrs by luminescence assay; format: functional, cell-based; settings: NMC-797, 48 h
How it was run: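 797 cells seeded at 2.0×10^4 cells/well in 384-well plates. Compound was pin-transferred in a dose-response series with 0.02% DMSO final and incubated 48 h. Viability was read as ATP-dependent luminescence. IC50 was estimated by logistic regression of replicate measurements against dose, with standard error of logIC50.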

[2] = Cytotoxicity against human NMC-10326 cells assessed as cell viability after 48 hrs by luminescence assay; format: functional, cell-based
How it was run: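 Cells seeded in 384-well plates at 2.0×10^4 cells/well; compound pin-transferred in a dose series, final DMSO 0.02%. After 48 h exposure, viability read as ATP-dependent luminescence (ATPLite). IC50 estimated from replicate measurements by logistic regression.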

[3] = molecular target: T1, Histone deacetylase 8 (Homo sapiens, UniProt Q9BY41); assay: Inhibition of recombinant full-length HDAC8 (unknown origin) using MAZ1600/MAZ1675 as substrate assessed as release of 7 amino-4-methylcoumarin measured every 5 mins by fluorescence assay
T1 sequence (Q9BY41 whole entry): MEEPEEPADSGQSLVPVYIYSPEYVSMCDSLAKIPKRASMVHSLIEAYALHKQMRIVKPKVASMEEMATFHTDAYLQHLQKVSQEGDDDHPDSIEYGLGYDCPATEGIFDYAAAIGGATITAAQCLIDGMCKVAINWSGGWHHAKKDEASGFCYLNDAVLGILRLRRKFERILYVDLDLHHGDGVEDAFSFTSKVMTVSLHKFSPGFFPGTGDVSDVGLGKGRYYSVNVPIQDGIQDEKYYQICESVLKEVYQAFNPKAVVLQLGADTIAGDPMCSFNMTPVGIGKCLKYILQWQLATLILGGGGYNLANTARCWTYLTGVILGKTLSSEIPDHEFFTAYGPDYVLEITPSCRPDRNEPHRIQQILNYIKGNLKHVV
How it was run: (§1)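 AMC release after deacetylase plus trypsin action read every 5 min. First derivative in the linear range used. Replicates normalised to DMSO controls (<0.5%). IC50 by logistic regression, unconstrained max/min.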

[4] = molecular target: Histone deacetylase 1 (Homo sapiens, UniProt Q13547); assay: Inhibition of recombinant full-length HDAC1 (unknown origin) using MAZ1600/MAZ1675 as substrate assessed as release of 7 amino-4-methylcoumarin measured every 5 mins by fluorescence assay; how it was run: as §1
[5] = molecular target: Histone deacetylase 2 (Homo sapiens, UniProt Q92769); assay: Inhibition of recombinant full-length HDAC2 (unknown origin) using MAZ1600/MAZ1675 as substrate assessed as release of 7 amino-4-methylcoumarin measured every 5 mins by fluorescence assay; how it was run: as §1
[6] = molecular target: Histone deacetylase 3 (Homo sapiens, UniProt O15379); assay: Inhibition of recombinant full-length HDAC3 (unknown origin) using MAZ1600/MAZ1675 as substrate assessed as release of 7 amino-4-methylcoumarin measured every 5 mins by fluorescence assay
[7] = molecular target: T2, Protein deacetylase HDAC6 (Homo sapiens, UniProt Q9UBN7); assay: Inhibition of recombinant full-length HDAC6 (unknown origin) using MAZ1600/MAZ1675 as substrate assessed as release of 7 amino-4-methylcoumarin measured every 5 mins by fluorescence assay
T2 sequence (Q9UBN7 whole entry): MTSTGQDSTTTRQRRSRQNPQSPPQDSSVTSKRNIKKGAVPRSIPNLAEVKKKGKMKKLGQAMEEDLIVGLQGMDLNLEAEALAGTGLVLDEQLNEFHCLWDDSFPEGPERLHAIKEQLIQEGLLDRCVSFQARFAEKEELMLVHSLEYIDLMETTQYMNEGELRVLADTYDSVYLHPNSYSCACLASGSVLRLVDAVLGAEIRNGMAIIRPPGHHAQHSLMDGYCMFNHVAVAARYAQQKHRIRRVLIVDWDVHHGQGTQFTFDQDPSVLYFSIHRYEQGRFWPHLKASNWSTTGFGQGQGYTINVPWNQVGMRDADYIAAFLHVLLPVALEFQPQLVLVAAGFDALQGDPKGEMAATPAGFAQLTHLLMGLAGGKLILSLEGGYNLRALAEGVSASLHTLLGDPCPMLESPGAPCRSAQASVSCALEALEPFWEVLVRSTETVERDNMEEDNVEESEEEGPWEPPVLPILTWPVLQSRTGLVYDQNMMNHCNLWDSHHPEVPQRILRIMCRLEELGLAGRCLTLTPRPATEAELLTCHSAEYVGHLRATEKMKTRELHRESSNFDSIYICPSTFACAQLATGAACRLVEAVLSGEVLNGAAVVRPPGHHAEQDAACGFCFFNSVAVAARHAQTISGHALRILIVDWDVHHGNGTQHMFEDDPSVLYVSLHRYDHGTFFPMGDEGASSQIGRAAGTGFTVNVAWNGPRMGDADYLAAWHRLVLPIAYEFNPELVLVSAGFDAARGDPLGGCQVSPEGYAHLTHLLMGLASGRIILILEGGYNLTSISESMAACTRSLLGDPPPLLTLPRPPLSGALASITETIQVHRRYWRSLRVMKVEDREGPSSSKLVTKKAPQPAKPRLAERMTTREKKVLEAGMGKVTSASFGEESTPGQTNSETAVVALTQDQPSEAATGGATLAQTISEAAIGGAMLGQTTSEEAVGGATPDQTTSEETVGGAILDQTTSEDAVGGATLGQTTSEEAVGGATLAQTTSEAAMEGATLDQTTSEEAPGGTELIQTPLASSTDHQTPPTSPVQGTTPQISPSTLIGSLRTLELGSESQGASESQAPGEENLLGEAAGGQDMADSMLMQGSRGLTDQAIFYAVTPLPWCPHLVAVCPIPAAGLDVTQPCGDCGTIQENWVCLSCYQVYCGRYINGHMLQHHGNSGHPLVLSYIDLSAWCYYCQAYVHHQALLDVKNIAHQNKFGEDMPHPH
How it was run: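 AMC release after deacetylase/trypsin action read every 5 min. Linear-range first derivative normalised to DMSO controls (<0.5%). IC50 by unconstrained logistic regression.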

Histone deacetylase 3, sequence (O15379 whole entry): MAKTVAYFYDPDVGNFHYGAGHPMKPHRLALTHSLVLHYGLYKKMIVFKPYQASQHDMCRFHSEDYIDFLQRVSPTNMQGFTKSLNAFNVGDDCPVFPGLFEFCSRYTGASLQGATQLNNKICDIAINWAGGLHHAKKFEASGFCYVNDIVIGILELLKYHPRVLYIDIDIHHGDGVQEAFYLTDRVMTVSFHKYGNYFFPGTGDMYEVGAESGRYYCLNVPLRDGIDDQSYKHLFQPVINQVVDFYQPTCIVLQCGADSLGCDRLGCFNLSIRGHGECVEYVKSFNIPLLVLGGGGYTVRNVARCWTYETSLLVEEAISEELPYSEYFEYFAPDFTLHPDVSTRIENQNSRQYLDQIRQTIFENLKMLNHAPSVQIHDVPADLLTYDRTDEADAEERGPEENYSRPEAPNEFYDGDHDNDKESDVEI
Histone deacetylase 2, sequence (Q92769 whole entry): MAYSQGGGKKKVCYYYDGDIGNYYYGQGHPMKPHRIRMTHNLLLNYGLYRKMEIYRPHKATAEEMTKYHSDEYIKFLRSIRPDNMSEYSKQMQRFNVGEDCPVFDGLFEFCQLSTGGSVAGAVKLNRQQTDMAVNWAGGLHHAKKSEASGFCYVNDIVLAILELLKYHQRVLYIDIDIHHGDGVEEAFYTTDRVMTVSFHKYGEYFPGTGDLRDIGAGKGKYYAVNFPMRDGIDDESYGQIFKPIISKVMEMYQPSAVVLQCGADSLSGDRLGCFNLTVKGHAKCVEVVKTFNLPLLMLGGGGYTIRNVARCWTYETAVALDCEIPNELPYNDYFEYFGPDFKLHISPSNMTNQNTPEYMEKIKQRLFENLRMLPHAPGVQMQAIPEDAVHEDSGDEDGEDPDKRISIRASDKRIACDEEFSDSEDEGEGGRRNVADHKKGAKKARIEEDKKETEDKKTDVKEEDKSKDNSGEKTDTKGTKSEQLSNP
Histone deacetylase 1, sequence (Q13547 whole entry): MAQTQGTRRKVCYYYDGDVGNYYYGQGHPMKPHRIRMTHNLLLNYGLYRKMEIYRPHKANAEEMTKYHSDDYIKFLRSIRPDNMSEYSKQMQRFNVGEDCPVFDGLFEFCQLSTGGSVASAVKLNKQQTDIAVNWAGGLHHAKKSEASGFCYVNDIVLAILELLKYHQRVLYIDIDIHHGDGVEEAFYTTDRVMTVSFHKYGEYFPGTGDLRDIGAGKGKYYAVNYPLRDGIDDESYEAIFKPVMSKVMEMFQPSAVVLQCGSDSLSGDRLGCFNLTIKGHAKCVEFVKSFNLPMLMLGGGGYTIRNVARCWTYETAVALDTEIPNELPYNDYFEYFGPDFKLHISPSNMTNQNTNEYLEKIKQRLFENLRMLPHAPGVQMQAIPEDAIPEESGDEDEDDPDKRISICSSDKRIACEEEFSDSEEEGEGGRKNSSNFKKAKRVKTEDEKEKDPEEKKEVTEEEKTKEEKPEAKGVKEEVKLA

SMILES	IC50 ([1]; read-out: IC50) [nM]	IC50 ([1]; read-out: pIC50 (converted)) [nM]	IC50 ([2]; read-out: IC50) [nM]	IC50 ([2]; read-out: pIC50 (converted)) [nM]	IC50 [3] [nM]	IC50 [4] [nM]	IC50 [5] [nM]	IC50 [6] [nM]	IC50 [7] [nM]
CC(C)[C@@H]1NC(=O)[C@]2(C)CSC(=N2)c2csc(n2)CNC(=O)C[C@@H](/C=C/CCS)NC1=O	1740	1730	11900	11900	255				
CCCCCCCC(=O)SCC/C=C/[C@@H]1CC(=O)NCc2cccc(n2)C2=N[C@@](C)(CS2)C(=O)N[C@@H](C(C)C)C(=O)O1						204	350	332	
CC(C)[C@@H]1NC(=O)[C@]2(C)CSC(=N2)c2cccc(n2)CNC(=O)C[C@@H](/C=C/CCS)OC1=O	220	222	290	298	341			3.07	48.5
CCCCCCCC(=O)SCC/C=C/[C@@H]1CC(=O)NCc2cc(ccn2)C2=N[C@@](C)(CS2)C(=O)N[C@@H](C(C)C)C(=O)O1						340	655	320	
CC(C)[C@@H]1NC(=O)[C@]2(C)CSC(=N2)c2ccnc(c2)CNC(=O)C[C@@H](/C=C/CCS)OC1=O	90	93.1	120	122	102	2.2	4.42	2.31	35.2
CCCCCCCC(=O)SCC/C=C/[C@@H]1CC(=O)NCc2cccc(n2)C2=N[C@@](C)(CS2)C(=O)N[C@@H](C(C)C)C(=O)N1						340	472	332	
CC(C)[C@@H]1NC(=O)[C@]2(C)CSC(=N2)c2cccc(n2)CNC(=O)C[C@@H](/C=C/CCS)NC1=O						42	69.8	42.5	
CCCCCCCC(=O)SCC/C=C/[C@@H]1CC(=O)NCc2cc(ccn2)C2=N[C@@](C)(CS2)C(=O)N[C@@H](C(C)C)C(=O)N1						817	1240	846	
CC(C)[C@@H]1NC(=O)[C@]2(C)CSC(=N2)c2ccnc(c2)CNC(=O)C[C@@H](/C=C/CCS)NC1=O					1490	13.2	20.8	14.6	2850
